Screening data: PubChem BioAssay, several laboratories
This excerpt belongs to a sample that is enriched for hits.
Hsp70 act: Hsp70 transcriptional activation, primary screen; HeLa Hsp70 promoter luciferase reporter, luminescence; scaled: vehicle 0, proteasome-inhibitor control 100%; activation, % at 10 µM; AID 1203; 0.04% of 200,000 active;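 active = activation above the mean across all tested compounds plus 3 SD, cutoff set per campaign, cut at about 5.5% in these data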
L major viab: reduces viability of Leishmania major promastigotes. resazurin fluorescence viability. inhibition, % at 10 µM. 9% of 200,000 active; in the data active = inhibition above about 50%;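 also: promastigotes grown with compound for 44 hours at 28 °C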
HSF1 inh: HSF1 inhibition; AID 2098; NIH3T3-HGL HSE-luciferase, MG132-induced, luminescence 8 h; active compounds read low; 0.77% of 300,000 active; activity change, negative = inhibition, % at 7.5 µM (by protocol);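 active = more than half of replicate wells show activity change below -50%, luminescence cut by over half; inconclusive = some wells, but at most half, below -50%; inactive = no replicate well below -50%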;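 also: luciferase reports HSF-1 transcriptional activity via heat shock element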
T cruzi repl: blocks replication of Trypanosoma cruzi. T. cruzi beta-gal in NIH3T3, luminescence, 90 h. inhibition, % (test concentration not listed). 1.4% of 300,000 active. AID 1885;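 active = mean inhibition across valid replicates above about 55%, limit read from the data; inconclusive = mean below that limit but half or more replicates reach it; inactive = mean below it, under half of replicates reach it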;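 also: signal also drops with host cell toxicity which is not excluded here; higher percent means less beta-gal luminescence so fewer parasites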
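System: mouse NIH/3T3 fibroblasts infected with β-gal-expressing T. cruzi Tulahuen C4 / Input: NIH/3T3 cells, 5,000 per well / Buffer or medium: Low-serum DMEM with 2% FBS / Probe or stimulus: 5000 reporter trypomastigotes per well / Schedule: ≥90 h infection period, 3 h prior cell attachment / Measured by: GalScreen luminescence, 60 min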
HSF1 activator: increases HSF-1 driven luciferase reporter signal. 1.7% of 300,000 active. NIH3T3-HGL HSF-1 luciferase reporter, MG132, 8 h; 100% = twice DMSO control signal. activation, % at 9 µM;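 active = mean replicate activation of at least 50% with a set share of replicates each reaching 50%; inconclusive = only one of those two conditions met; inactive = mean below 50% and too few replicates reaching it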
Each line names hits and unclear results; the compound was inactive in the other large screens.

N#Cc1nc(Cc2ccccc2)oc1NCc1cccnc1	none
CC1(C)CC(NC(=O)c2cc(S(=O)(=O)N3CCCCC3)ccc2Cl)CC(C)(C)N1	none (no result: Hsp70 act, L major viab)
CS(=O)(=O)N1CCC(C(=O)Nc2ccccc2Br)CC1	none (no result: Hsp70 act, L major viab)
CC(=O)Nc1ccc(S(=O)(=O)N(C)CC(=O)OCCOc2cccc(C)c2)cc1	none (no result: Hsp70 act, L major viab)
OCCC1CN(Cc2ccncc2)CCN1C1CCCC1 (stereo not given)	none
O=C(NCc1ccc(C(=O)O)cc1)OCc1ccccc1	HSF1 inh -54.1
Cc1nc([N+](=O)[O-])c(Sc2nc3ccc([N+](=O)[O-])cc3[nH]2)n1Cc1ccccc1	L major viab 54
CCn1c(=O)cc(SCC(=O)Nc2ccc(C)cn2)c2ccccc21	HSF1 activator inconclusive
O=C(Cn1cc2c(n1)CCCC2)NC1CCN(Cc2ccccc2)CC1	L major viab 72
O=C(/C=C/c1ccc([N+](=O)[O-])cc1)Nc1cccnc1	HSF1 activator 54
C[C@H](OC(=O)N1CCN(C(c2ccccc2)c2ccccc2)CC1)[C@@H]1O[C@@]2(C)CCC[C@H]1O2	none (no result: Hsp70 act, L major viab)
O=C(Cn1c(-c2ccccc2)c[n+]2ccsc12)c1ccc([N+](=O)[O-])cc1	T cruzi repl 75
COc1ccccc1-n1cc2c([N+](=O)[O-])cc([N+](=O)[O-])cc2n1	none (no result: Hsp70 act, L major viab)
Cc1ccc(-c2noc(CSc3ccccc3)n2)cc1	HSF1 activator 69
COCCOC(=O)c1[nH]c2c(c1C)C(=O)CC(c1cccs1)C2 (stereo not given)	none
COc1ccc(C(=O)NC(=S)NC(C)C)cc1Br	none
Cc1cc(Oc2ccccc2)nc(NCc2ccccc2)n1	none
CCCCN(CC)CCCNC(=O)c1cn(-c2ccc(OC)cc2)c(=O)c2ccccc12	T cruzi repl 58 (no result: Hsp70 act, L major viab)
Cc1cccc(N2CCN(c3cccc(C)c3)C2c2cccnc2)c1	L major viab 99.2, T cruzi repl 65.5, HSF1 activator 67.1
COc1ccc(NC(=S)N(CCCN2CCC(C)CC2)Cc2cccs2)cc1Cl	L major viab 99.2
CCCCCC/C=N/Nc1nnc(Cc2ccccc2)c(=O)[nH]1	none (no result: Hsp70 act, L major viab)
COc1cccc(C2C(C#N)=C(N)OC3=C2C(=O)CC(c2ccco2)C3)c1OCc1ccc(F)cc1 (stereo not given)	L major viab 76
O=C(N(c1ccccc1)c1ccccc1)N(c1ccccc1)c1ccccc1	none (no result: Hsp70 act, L major viab, HSF1 activator)
COc1ccc(-c2cc(C(=O)N3CCN(c4cccc(C)c4C)CC3)c3ccccc3n2)cc1OC	T cruzi repl 62 (no result: Hsp70 act, L major viab)
Cc1ccc(C(C[N+](=O)[O-])Sc2ccc(N)cc2)cc1 (stereo not given)	none (no result: Hsp70 act, L major viab)
Cc1ccc(NC(=O)CSc2nnc(NC(=O)c3ccc(S(=O)(=O)N4CCOCC4)cc3)s2)cc1	none
COc1ccc(-c2nnc(NC(=O)c3ccc(S(=O)(=O)N4COCC4(C)C)cc3)o2)cc1	L major viab 99, HSF1 inh inconclusive, T cruzi repl 62
CCn1ncc([N+](=O)[O-])c1C(=O)N1CCc2ccccc2C1	none (no result: Hsp70 act, L major viab)
Cc1cc2c(=O)n(Cc3ccco3)c(SCC(=O)c3ccc(Cl)s3)nc2s1	HSF1 activator 78
O=C(/C=C/c1ccc(Cl)cc1)c1cccnc1	L major viab 100 (no result: HSF1 inh, T cruzi repl, HSF1 activator)
Cc1ccc(NS(=O)(=O)c2ccc3c(c2)c(=O)n(C)c(=O)n3C)cc1F	L major viab 68
CC1(C)N([O-])C2=C(CCCC2)[N+]1=O	none
CCCCN(C)C(=O)CC(NS(=O)(=O)c1ccc(NC(C)=O)cc1)C(C)C (stereo not given)	L major viab 50
S=C(c1ccc(N2CCOCC2)cc1)N1CCCCC1	L major viab 81
O=C(CCc1nc2ccccc2c(=O)[nH]1)OCc1cccc(C(F)(F)F)c1	L major viab 63.2
Cc1ccccc1-n1ccnc1SCC(=O)NCc1ccco1	none
CSc1ccc(CN2CCCC(CO)(Cc3ccccc3)C2)cc1 (stereo not given)	L major viab 64
COc1cc2c(cc1OC)C(c1ccc(-c3ccc(Cl)c(Cl)c3)o1)=NCC2	L major viab 71
CC(=O)Nc1ccc2nc(NC(=O)c3ccc([N+](=O)[O-])o3)sc2c1	none (no result: Hsp70 act, L major viab)
CCc1cc(OCCCCNCc2ccccc2)ccc1Cl	L major viab 99
COc1cccc(C(=O)Nc2ccc3c(C)cc(=O)oc3c2)c1	HSF1 activator 108 (no result: Hsp70 act, L major viab)
OCCN1CCN(C(=S)Nc2cccc(C(F)(F)F)c2)CC1	none (no result: Hsp70 act, L major viab)
CN(CCCNC(=O)c1ccc(N2CCCC2=O)cc1)c1ccccc1	none
O=C(NC1CC2CCC(C1)N2Cc1ccccc1)c1ccccc1Cl (stereo not given)	none (no result: Hsp70 act, L major viab)
O=C(NC(=S)Nc1ncc(Br)cc1Br)c1ccccc1	HSF1 activator 76 (no result: Hsp70 act, L major viab)
COCCn1c(C)cc(C(=O)COc2ccc(C)nc2[N+](=O)[O-])c1C	none
COc1ccc(C(=O)CSc2nnc(NC(=O)C3CC(=O)N(c4ccccc4C)C3)s2)cc1 (stereo not given)	none
Cc1ccc(-c2nc3cccnc3o2)cc1NC(=O)COc1ccc(Cl)cc1C	L major viab 94
COCCOC(=O)C1=C(N)OC2=C(C(=O)CC(C)(C)C2)C1c1cccnc1 (stereo not given)	L major viab 82
O=C(Cc1cccs1)Nc1nc(-c2ccc(F)c(F)c2)cs1	none (no result: Hsp70 act, L major viab)
Cc1ccc(NC(=S)NCCN(C2CCCCC2)C2CCCC2)cc1C	L major viab 64.2
Cc1ccnc(NC(=O)CCC(=O)c2cc(C)sc2C)c1	none (no result: Hsp70 act, L major viab)
Cc1cc(NC(=O)CSCC(=O)N(C)Cc2ccc(Cl)cc2Cl)no1	none (no result: Hsp70 act, L major viab)
CN(C(=O)c1cccc(N2C(=O)C3C4C=CC(C4)C3C2=O)c1)C1CCCCC1 (stereo not given)	none (no result: Hsp70 act, L major viab)
Cc1cc(C(=O)N/N=C/c2ccc([N+](=O)[O-])o2)c(C)o1	none (no result: Hsp70 act, L major viab)
CCN(CC)c1ccc(/C=N/N2CCN(Cc3ccccc3)CC2)c(O)c1	L major viab 92
Cc1ccc(NC(=O)CCC(=O)NNC(=O)NC2CCCCC2)c(C)c1	none
O=C(Nc1nccs1)c1ccc(-c2ccccc2[N+](=O)[O-])o1	none (no result: Hsp70 act, L major viab)
Cc1ccc(-n2cc(-c3ccc([N+](=O)[O-])cc3)[nH]c2=S)c(C)c1	HSF1 activator inconclusive
COc1ccc(Br)cc1CNCCSc1nnnn1C	none
CCN1CCN(C(=S)NCc2ccc(C)cc2)CC1	L major viab 83.4
Cc1cccc(N(Cc2cc(=O)[nH]c3ccccc23)C(=O)CCl)c1	none (no result: Hsp70 act, L major viab)
O=C(Nc1ccc(Cl)cc1)N1CCSc2ccccc21	L major viab 90
O=C(NC1CCCC1)c1cc2ccccc2o1	none (no result: Hsp70 act, L major viab)
CCN(CC)S(=O)(=O)c1cccc(C(=O)N/N=C(\C)c2ccc(O)cc2O)c1	L major viab 67.9, T cruzi repl 64.2
CC(C)c1[nH]nc2c1C(c1cccs1)C(C#N)=C(N)O2 (stereo not given)	L major viab 59
